# Laboratory results: PubChem BioAssay
# Activity calls are given as the source filed them.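 Rule for the calls, unless noted: active = compounds giving at least 50% inhibition in the cell-based MKP-3 phosphatase rescue imaging test; inactive = the rest.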
# Assays:
# [1] = inhibitors of TNFa-induced NFkB p65 translocation, primary screen, imaging, HUVEC, MLSMR starter and 10KST1 sets (AID 438;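 active = inhibition above 20% together with a positive visual image hit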;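 note: compound added about 3h40 before a 20 min TNFalpha stimulation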;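 for inhibition: signal is the nuclear over cytoplasmic p65 intensity ratio per well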); settings: HUVEC TNFa-induced p65 nuclear translocation; cell count: measured here: nuclei count (cytotoxicity indicator), at 2.08 µM; inhibition: at 2 µM, stronger effect = higher value, 0% TNFa-plus-vehicle, 100% no-TNFa wells
# [2] = inhibitors of E-selectin induction by TNFa, primary screen, imaging, HUVEC, immunofluorescence, MLSMR starter and 10KST1 sets (AID 487;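 active = visually confirmed hit in the image check and inhibition above 20%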;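 for inhibition: signal is fraction of cell area covered by stained E-selectin grains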;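 for nuclei count: 100% = median nuclei count of all wells on the same plate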); settings: HUVEC TNFalpha-induced E-selectin immunofluorescence imaging, at 2 µM; inhibition: stronger effect = higher value; nuclei count: measured here: cell number, toxicity
# [3] = DUSP6 inhibitors restoring Erk phosphorylation by chemical complementation, primary imaging in DUSP6-transfected HeLa (AID 609); settings: HeLa MKP-3 transfected, phospho-Erk imaging KS statistic, at 10 µM, cells stimulated with TPA for 15 min;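 for inhibition: phospho-Erk level distribution per well compared with pooled transfected vehicle control wells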
# [4] = target: Dual specificity protein phosphatase 6 (Homo sapiens) (UniProt Q16828); test: as above; settings: HeLa MKP-3 transfected, phospho-Erk imaging KS statistic; at 10 µM; stronger effect = higher value; cells stimulated with TPA for 15 min
# Chain of Dual specificity protein phosphatase 6 (Homo sapiens) (Q16828 whole entry, looked up): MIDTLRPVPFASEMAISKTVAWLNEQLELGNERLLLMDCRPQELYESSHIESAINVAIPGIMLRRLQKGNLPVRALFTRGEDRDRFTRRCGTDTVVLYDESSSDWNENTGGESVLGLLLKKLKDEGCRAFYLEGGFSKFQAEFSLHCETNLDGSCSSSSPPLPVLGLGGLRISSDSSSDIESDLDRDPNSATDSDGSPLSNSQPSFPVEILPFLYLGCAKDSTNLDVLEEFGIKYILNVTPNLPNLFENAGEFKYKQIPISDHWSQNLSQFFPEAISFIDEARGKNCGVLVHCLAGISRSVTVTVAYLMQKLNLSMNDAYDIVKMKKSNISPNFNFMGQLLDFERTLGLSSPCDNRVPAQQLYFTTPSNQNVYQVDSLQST
# [5] = target: Voltage-gated potassium channel subunit beta-2 (Rattus norvegicus) (UniProt P62483); test: KvBeta enzyme negative modulators, primary screen, biochemical, NADPH fluorescence (AID 622;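 active = fluorescence slope higher than the sample average by over 3 SD, cut at about -0.22 in these data, passing the limit was not always enough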;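 note: slope of raw intensity against log time taken from 70 to 1610 s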); settings: recombinant KvBeta, 4-cyanobenzaldehyde reduction, at 10 µM, stronger effect = higher value
# Chain of Voltage-gated potassium channel subunit beta-2 (Rattus norvegicus) (P62483 whole entry, looked up): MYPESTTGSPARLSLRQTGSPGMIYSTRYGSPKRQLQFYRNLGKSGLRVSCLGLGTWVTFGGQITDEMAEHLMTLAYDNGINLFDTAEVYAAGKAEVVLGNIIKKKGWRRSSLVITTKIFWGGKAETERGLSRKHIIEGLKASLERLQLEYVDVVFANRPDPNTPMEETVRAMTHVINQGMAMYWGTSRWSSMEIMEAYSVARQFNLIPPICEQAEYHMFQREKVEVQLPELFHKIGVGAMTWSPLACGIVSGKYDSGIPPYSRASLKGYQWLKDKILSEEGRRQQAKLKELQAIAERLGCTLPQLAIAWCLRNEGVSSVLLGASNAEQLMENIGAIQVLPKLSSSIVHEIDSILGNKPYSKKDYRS
# [6] = target: Voltage-gated potassium channel subunit beta-2 (Rattus norvegicus) (UniProt P62483); test: KvBeta positive modulators, primary screen, biochemical, NADPH fluorescence (AID 623;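 active = NADPH fluorescence slope more negative than the mean of all samples by about 3 SD, 99.7% confidence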;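 note: fluorescence intensity change per second fitted from 20 to 320 s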); settings: Recombinant KvBeta, NADPH fluorescence decrease slope, 10 min; at 10 µM; stronger effect = lower value
# [7] = target: Muscarinic acetylcholine receptor M4 (Homo sapiens) (UniProt P08173); test: compounds altering M4/GIRK thallium flux, either direction, primary screen, M4 allosteric agonist project, cell-based, HEK293 M4/GIRK, BTC-AM (AID 625;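 active = fluorescence slope after compound addition differing from the mean of all tested samples at 99.7% confidence, mostly higher but some lower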;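 note: thallium influx through GIRK channels coupled to M4 in HEK293 cells with BTC-AM dye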); settings: at 10 µM, actives lie on both sides
# Chain of Muscarinic acetylcholine receptor M4 (Homo sapiens) (P08173 whole entry, looked up): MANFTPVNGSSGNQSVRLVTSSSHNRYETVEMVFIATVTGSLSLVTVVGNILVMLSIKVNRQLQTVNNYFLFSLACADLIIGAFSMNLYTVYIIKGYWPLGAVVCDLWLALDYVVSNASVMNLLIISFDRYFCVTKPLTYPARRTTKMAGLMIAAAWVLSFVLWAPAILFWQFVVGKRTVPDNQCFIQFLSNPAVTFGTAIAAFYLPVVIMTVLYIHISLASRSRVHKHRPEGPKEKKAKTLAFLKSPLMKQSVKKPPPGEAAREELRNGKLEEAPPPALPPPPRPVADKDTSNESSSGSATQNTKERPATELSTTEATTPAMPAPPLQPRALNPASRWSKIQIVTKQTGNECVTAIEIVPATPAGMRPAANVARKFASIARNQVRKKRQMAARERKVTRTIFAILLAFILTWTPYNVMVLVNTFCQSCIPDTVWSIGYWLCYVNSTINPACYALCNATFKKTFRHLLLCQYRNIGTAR
# How it was run: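 System: HEK293 cells with M4 receptor and GIRK channels | Incubation: Cells overnight at 37 °C, BTC-AM loading 1 h, reads 2 min total | Technique: Kinetic BTC-AM fluorescence sampled at 1 Hz, 10 s pre-addition baseline | Measure: Post-addition slope, 15–24 s, of baseline-normalized fluorescence | Control set: Carbachol positive, DMSO negative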
# [8] = inhibitors of larval lipid processing in zebrafish, primary screen, whole organism, PED6 fluorescence, gall bladder and intestine (AID 686;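 active = a full or partial loss of lipid-probe fluorescence in the fish gall bladder, intestine or both, judged by eye; inactive = no fluorescence loss, or compound toxic to the fish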;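 note: larvae 5 to 7 days old with five fish per well; signal comes from phospholipase A2 cleavage of quenched PED6 carried via bile; overnight exposure to compound and PED6 before scoring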); settings: Zebrafish larvae PED6 lipid processing, fluorescence scoring; screened at 20 µM (by protocol)
# How it was run: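 Test system – live zebrafish larvae aged 5-7 days, whole organism · Buffer or medium – E3 fish medium · Reagent – quenched phospholipase substrate PED6, 100 nM final, ingested by larvae · Doses – 20 µM single dose · Incubation – overnight compound and PED6 incubation · Technique – visual fluorescence microscopy scoring of gall bladder, gut · Read-out basis – visual per-well fluorescence inhibition score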
# [9] = inhibitors of Chlamydomonas gravitaxis, primary screen, whole organism, Chlamydomonas reinhardtii, WT vs cilia-less mutant, absorbance, 96-well (AID 463189;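 active = inhibition at or above 50% relative to wild type and mutant plate controls; inactive = inhibition below 50%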;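 note: 0% = wild type cc124 cells in DMSO and 100% = ciliumless bld1 mutant cells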); settings: OD600 absorbance, 2 days, at 10 µM, stronger effect = higher value
# [10] = measured here: cell density z-score
# [11] = measured here: nuclear c-Myc green intensity z-score
# [12] = measured here: nuclear pErk red intensity z-score, stronger effect = higher value
Compound,cell count [1],inhibition [1],inhibition [2],nuclei count [2],"z-score [3, 10]","z-score [3, 11]","z-score [3, 12]",inhibition [4],fluorescence slope [5],NADPH fluorescence slope [6],fluorescence slope [7],outcome [8],inhibition [9]
Cc1c(C)n(C(=O)CSc2nccn2C)c2ccccc12,625,8.3% (inactive),-34.7% (inactive),106%,-0.766,1.61,0.593,1.63% (inactive),-0.416 (inactive),-3.5e-05 (inactive),0.00619 (inactive),inactive,-7.86% (inactive)
CC1(C)Cc2c(c(N3CCOCC3)nc3sc4c(=O)[nH]cnc4c23)CS1,493,-5.7% (inactive),10.3% (inactive),100%,-0.312,0.705,1.1,7.93% (inactive),-0.44 (inactive),-1.9e-05 (inactive),0.00568 (inactive),inactive,28.7% (inactive)
Cc1cc(OCC(=O)Nn2cnnc2)ccc1Br,529,-8.3% (inactive),-72.3% (inactive),119%,0.551,0.431,0.858,-6.59% (inactive),-0.433 (inactive),-0.00012 (inactive),0.00434 (inactive),inactive,-9.18% (inactive)
COc1cccc(N2CCN(C(=O)c3ccc(=O)oc3)CC2C)c1 (stereo not drawn),548,-13.7% (inactive),-2.6% (inactive),114%,0.444,-0.0742,1.46,-2.91% (inactive),-0.418 (inactive),6.4e-07 (inactive),0.00472 (inactive),inactive,13.7% (inactive)
Cc1c(=O)n(OCc2c(F)cccc2F)c2ccccc2[n+]1[O-],542,-10.8% (inactive),-125% (inactive),163%,-0.166,-0.624,-0.0317,3.97% (inactive),-0.406 (inactive),-4.3e-05 (inactive),0.00531 (inactive),inactive,-0.428% (inactive)
COc1cc(=O)[nH]c(=O)n1CC(=O)c1ccccc1,719,-7.7% (inactive),-4.5% (inactive),160%,-0.792,1.02,1.07,-2.09% (inactive),-0.452 (inactive),-3.7e-05 (inactive),0.00585 (inactive),inactive,-0.879% (inactive)
C=CCc1cccc(/C=N/n2cnnc2)c1O,534,-6.9% (inactive),-121% (inactive),136%,-0.238,0.5,-0.321,13.4% (inactive),-0.446 (inactive),-0.00012 (inactive),0.00478 (inactive),inactive,-8.96% (inactive)
Cc1ccc(-c2nn(C)c(=O)c3ccccc23)cc1CNC(=O)CSc1nc2ccccc2o1,547,3.6% (inactive),21.6% (inactive),106%,-1.01,1.51,0.619,1.98% (inactive),-0.419 (inactive),-5.4e-05 (inactive),0.00502 (inactive),inactive,22.8% (inactive)
CN1CCc2c(C#N)c(N3CCCCC3)nc(N3CCOCC3)c2C1,534,-9.2% (inactive),-129% (inactive),127%,0.848,-1.39,0.568,-0.584% (inactive),-0.418 (inactive),-5.8e-05 (inactive),0.00417 (inactive),inactive,4.52% (inactive)
COc1ccc(C2CC(c3ccc(C)cc3)Nc3nc(N)nn32)cc1 (stereo not drawn),390,2.2% (inactive),-104% (inactive),145%,-0.765,2.44,-0.827,9.82% (inactive),-0.447 (inactive),-7.3e-05 (inactive),0.00548 (inactive),inactive,-10.9% (inactive)
O=c1[nH]cnc2c1cnn2Cc1ccccc1,509,-2.1% (inactive),-58.3% (inactive),145%,0.233,-0.586,0.288,-3.97% (inactive),-0.354 (inactive),-5.1e-05 (inactive),0.00657 (inactive),inactive,-9.15% (inactive)
COc1ccc(CC(=O)Nc2cccc(-c3nnc(-c4ccco4)o3)c2)cc1,671,-0.9% (inactive),6.2% (inactive),177%,-0.286,1.67,1.63,-15.1% (inactive),-0.475 (inactive),-8e-05 (inactive),0.00587 (inactive),inactive,0.83% (inactive)
O=C1CC(c2ccccc2)n2nc(N3C(=O)c4ccccc4C3=O)nc2N1 (stereo not drawn),397,3% (inactive),-72.9% (inactive),114%,0.561,0.157,-0.686,2.71% (inactive),-0.441 (inactive),-1.7e-05 (inactive),0.00457 (inactive),inactive,21.6% (inactive)
Cc1cccc(-n2ncc3c(NCc4ccco4)ncnc32)c1,648,-12.5% (inactive),-84.2% (inactive),165%,0.86,-0.2,-0.239,11.4% (inactive),-0.385 (inactive),-4.7e-05 (inactive),0.00641 (inactive),inactive,2.88% (inactive)
O=C1NC(=O)C(c2cn(-c3ccccc3)nc2-c2ccc(F)cc2)N1 (stereo not drawn),664,1.3% (inactive),-12.6% (inactive),115%,0.135,-0.561,-0.862,3.49% (inactive),-0.46 (inactive),-5.3e-05 (inactive),0.005 (inactive),inactive,2.79% (inactive)
N#Cc1c(NCCN)nc(NCc2ccccc2)c2c1CCN(Cc1ccccc1)C2,566,3% (inactive),-151% (inactive),145%,0.625,-0.717,1.05,3.42% (inactive),-0.466 (inactive),-8.7e-06 (inactive),0.00448 (inactive),active; weak signal in gallbladder and intestine,15.7% (inactive)
CCN(CC)CCCN1C(=O)C(=O)/C(=C(/O)c2ccccc2)C1c1cc(OC)ccc1OC (stereo not drawn),414,-1.4% (inactive),-75.8% (inactive),153%,-0.00303,-1.03,1.76,1.48% (inactive),-0.469 (inactive),-0.000138 (inactive),0.00498 (inactive),inactive,32.7% (inactive)
COc1cccc(C(=O)OC2CCCN(C)C2)c1 (stereo not drawn),524,1.2% (inactive),-39.2% (inactive),141%,0.452,1.21,0.0712,9.42% (inactive),-0.457 (inactive),-8.4e-05 (inactive),0.00427 (inactive),inactive,0.435% (inactive)
CCCCCOc1ccccc1C(=O)NCC(=O)O,376,-5% (inactive),-55.5% (inactive),169%,0.663,-0.72,-0.603,-0.584% (inactive),-0.438 (inactive),-9.1e-05 (inactive),0.00543 (inactive),inactive,-2.86% (inactive)
Cc1ccc(-n2ncc3c(N4CCCC4)ncnc32)c(C)c1,615,-13.7% (inactive),4.8% (inactive),158%,0.427,-1.76,-0.345,-2.59% (inactive),-0.327 (inactive),-4.9e-06 (inactive),0.00689 (inactive),inactive,147% (active)
COc1cccc(C(=O)c2sc(NC(C)C)nc2N)c1,637,-11.5% (inactive),61.3% (inactive),158%,-0.552,2.2,0.884,-3.95% (inactive),-0.496 (inactive),-7.1e-05 (inactive),0.00607 (inactive),inactive,-1.39% (inactive)
Cc1ccc(N(CC(O)CN(C)C)S(=O)(=O)c2ccccc2)cc1 (stereo not drawn),587,-9.4% (inactive),6.4% (inactive),192%,1.28,-0.151,0.0736,-4.59% (inactive),-0.384 (inactive),-7.3e-05 (inactive),0.00579 (inactive),inactive,11.5% (inactive)
COc1ccccc1C1/C(=C(/O)c2ccc(C)cc2)C(=O)C(=O)N1CCN1CCOCC1 (stereo not drawn),652,-11.9% (inactive),-32.2% (inactive),133%,-0.486,-0.67,0.136,-2.09% (inactive),-0.506 (inactive),-4e-05 (inactive),0.0067 (inactive),inactive,0.641% (inactive)
CCOC(=O)/C=c1\s/c(=C(\C#N)C(=O)OCC)n(-c2ccccc2)c1=O,653,-4.6% (inactive),-12% (inactive),151%,-0.465,-0.678,-0.157,1.42% (inactive),-0.359 (inactive),-6.6e-07 (inactive),0.00573 (inactive),inactive,-7.74% (inactive)
Cc1nc(NCCCO)c(C#N)c2c1COC(C)(C)C2,588,-3.1% (inactive),-70% (inactive),142%,-0.306,-0.435,-0.462,12.8% (inactive),-0.432 (inactive),-9.1e-05 (inactive),0.00443 (inactive),inactive,24% (inactive)
CCc1[nH]c(=O)c(C#N)c2c1CCCC2,388,-8.1% (inactive),-57.4% (inactive),173%,-0.973,0.856,2.79,-12.6% (inactive),-0.495 (inactive),-0.000126 (inactive),0.00393 (inactive),inactive,26.8% (inactive)
